Screening results (PubChem BioAssay)
Sampled rows, rich in hits. Any-hit rate of the full collection: about 4.6%.
GPR7 antag = human neuropeptides B/W receptor 1 antagonism; inhibition, % at 4.4 µM; GPR7-expressing cells, fluorescence antagonist assay; 1.1% of 290,000 active; P48145; in the data active = inhibition above about 16%, passing the limit was not always enough;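 note: cells stimulated with the agonist NPW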
CHO parental Ca = signal in parental CHO cells, OX1R antagonist counter-screen | inhibition, % at 5.6 µM | 0.63% of 330,000 active | parental CHO-K1, ATP-induced calcium, Fluo-8 fluorescence;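 active = inhibition above that plate's mean sample inhibition plus 3 SD, cut at about 26% in these data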
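test system = CHO parental line | reagent = ATP stimulus | measured by = intracellular calcium via Fluo-8 no-wash fluorescent dye | control set = ATP and no-ATP DMSO wells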
TAAR1 antag = human TAAR1 antagonism. Q96RJ0. CHO RD-HGA16 TAAR1, Fluo-8 calcium fluorescence, antagonist. inhibition, % at 3 µM. 1.5% of 360,000 active. AID 624466;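 active = inhibition above a per-plate cutoff, the mean inhibition of test compounds on that plate plus 3 SD, cut at about 49% in these data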
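Test system – hTAAR1-expressing CHO RD-HGA16 cells, Gα16-coupled · Reagent – β-PEA at EC80 concentration, post-compound challenge · Compound dosing – 3 µM, single point · Timing – 140 s kinetic read after compound, 140 s after agonist · Detection – Fluo-8 intracellular calcium dye fluorescence, real-time kinetic reads · Control set – DMSO and EC80 PEA controls · Repeats – n of 1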
OX1R antag-1 = human HCRTR1 antagonism | CHO/OX1R cells, Fluo-8 calcium fluorescence, orexin A | inhibition, % at 5 µM | 0.43% of 330,000 active;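 active = inhibition above its plate's threshold, mean inhibition of all tested compounds on the plate plus 3 SD, cut at about 37% in these data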
Target sequence (O43613 whole entry, looked up): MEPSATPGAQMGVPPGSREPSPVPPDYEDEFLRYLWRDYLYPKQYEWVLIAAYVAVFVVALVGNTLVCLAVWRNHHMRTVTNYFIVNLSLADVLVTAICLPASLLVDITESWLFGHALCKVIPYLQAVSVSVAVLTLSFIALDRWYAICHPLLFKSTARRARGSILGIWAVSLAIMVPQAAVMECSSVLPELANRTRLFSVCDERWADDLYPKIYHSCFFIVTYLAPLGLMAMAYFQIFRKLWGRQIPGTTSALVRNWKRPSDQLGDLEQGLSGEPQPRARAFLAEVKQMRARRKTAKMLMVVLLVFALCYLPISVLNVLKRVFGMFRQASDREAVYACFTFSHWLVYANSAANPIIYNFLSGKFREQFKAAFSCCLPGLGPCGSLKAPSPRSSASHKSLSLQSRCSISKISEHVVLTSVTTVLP
TAAR1 agonist = human TAAR1 agonism; activation, % at 3 µM; CHO RD-HGA16 TAAR1, Fluo-8 calcium fluorescence; vehicle wells 0%, saturating PEA agonist 100%; 0.99% of 360,000 active; AID 624467; Q96RJ0;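 active = activation above the mean activation of all test compounds in the run plus 3 SD, cut at about 38% in these data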
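Test system: RD-HGA16 (CHO) cells co-expressing Gα16 and hTAAR1; dosing: one-point dosing at 3 µM (nominal); timing: 17-24 h seeding, 75 min 37 °C dye, 30 min RT; signal: kinetic Fluo-8 calcium fluorescence; read-out basis: % activation relative to PEA EC100 response; controls: DMSO and PEA EC100; replicates: n 1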
OX1R antag-2 = blocks the human orexin 1 receptor | O43613 | OX1R-expressing cells, FRET antagonist read-out | 1.8% of 330,000 active | inhibition, % at 6.6 µM | AID 485270; in the data active = inhibition mostly above about 38%, no sharp cut-off; inactive = mostly below about 40%
OX1R HTRF confirm = confirmation of human orexin 1 receptor antagonists, HTRF format. 49% of 1,800 active. OX1R-expressing cells, HTRF antagonist assay. shares compounds with OX1R antag-2. AID 492964. inhibition, % at 6.6 µM; in the data active = inhibition above about 55%;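 note: CHO cells expressing OX1R stimulated with orexin A at about EC80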
CHO-K1 HTRF = counter-screen for OX1R antagonists: effect in parental CHO-K1 cells; shares compounds with OX1R antag-2; HTRF counterscreen; inhibition, % at 6.6 µM; 48% of 1,800 active; in the data active = inhibition above about 17%
nonsel antag count = nonselective antagonism, TAAR1 counter-screen; counterscreen cell line, calcium fluorescence, antagonist mode; 77% of 2,400 active; inhibition, % at 3 µM; shares compounds with TAAR1 antag; in the data active = inhibition above about 22%;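 note: CHO-Ga16 host cells stimulated with ATP at an EC80 level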
TAAR1 antag conf = confirmation of human TAAR1 antagonists; shares compounds with TAAR1 antag; TAAR1-expressing cells, fluorescence antagonist read-out; inhibition, % at 3 µM; 40% of 2,400 active; AID 651785; in the data active = inhibition above about 49%;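 note: CHO-Ga16 host cells challenged with agonist PEA near its EC80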
Ga16 ag counter-1 = counter-screen for TAAR1 antagonists: nonselective Ga16 agonists. activation, % at 3 µM. Ga16-expressing cells, calcium fluorescence, agonist counterscreen. 18% of 2,400 active. shares compounds with TAAR1 antag; in the data active = activation above about 12%
TAAR1 ag counter = TAAR1 agonism, antagonist counter-screen. shares compounds with TAAR1 antag. hTAAR1 cell line, fluorescence activation, agonist mode. activation, % at 3 µM. 2% of 2,400 active. AID 651955; in the data active = activation above about 37%;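 note: CHO cells stably expressing TAAR1 with calcium dye readout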
Ga16 ag counter-2 = nonselective agonist in parental cells, TAAR1 agonist counter-screen. shares compounds with TAAR1 agonist. CHO-Ga16 parental, Fluo-8 calcium fluorescence; normalized to maximal ATP response, DMSO zero. activation, % at 3 µM. 50% of 2,400 active. AID 651787;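 active = activation above the run cutoff, the mean activation over all tested wells plus 3 SD, cut at about 12% in these data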
Ga16 nonsel ant = nonselective Ga16 antagonist in TAAR1 agonist counter-screen; 39% of 2,400 active; shares compounds with TAAR1 agonist; AID 651952; CHO-Ga16 ATP-induced calcium, Fluo-8 fluorescence; inhibition, % at 3 µM;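 active = inhibition above the plate's mean compound inhibition plus 3 SD, computed per plate, cut at about 22% in these data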
Numbers stand for hits; 0 = inactive; - = no result given.

SMILES	GPR7 antag	CHO parental Ca	TAAR1 antag	OX1R antag-1	TAAR1 agonist	OX1R antag-2	OX1R HTRF confirm	CHO-K1 HTRF	nonsel antag count	TAAR1 antag conf	Ga16 ag counter-1	TAAR1 ag counter	others
N=c1c2c(ncn1Cc1ccco1)Oc1ccc3ccccc3c1C2c1ccccc1 (stereo not given)	0	0	0	0	0	0	-	-	-	-	-	-
COC(=O)CC1(C(=O)OC)Oc2ccc(Br)cc2C(=O)N1c1ccc(Br)cc1Cl (stereo not given)	0	0	0	0	0	0	-	-	-	-	-	-
CC(=O)Nc1ccc(NC(=O)CCn2nnc3ccccc32)cc1	0	0	0	0	0	0	-	-	-	-	-	-
COc1cc(OC)cc(C(=O)Nc2ccc(-c3nc4ccccc4o3)cc2)c1	0	0	64	0	0	86	0	0	26	0	0	0
O=C(CSc1n[nH]c(-c2ccccc2)n1)NC(=O)NCc1ccco1	0	0	-	0	-	82	0	0	-	-	-	-	Ga16 ag counter-2=0;Ga16 nonsel ant=0
CCOc1ccc(/C=C2\SC(=S)N(NS(=O)(=O)c3ccccc3)C2=O)cc1OC	0	0	75	0	0	78	0	24	23	53	0	0
O=C(CN1CCN(S(=O)(=O)c2ccc3c(c2)OCCO3)CC1)Nc1cccc(F)c1	-	-	0	-	0	-	-	-	-	-	-	-
COc1ccc(-c2oc3ccc(N4CCOCC4)cc3c2C#CCO)cc1	-	0	58	0	0	81	0	0	23	0	0	0
OC(c1ccccc1)C1(c2ccccc2)CCN(Cc2ccccc2)CC1 (stereo not given)	-	-	0	-	0	-	-	-	-	-	-	-
CC(C)(C)NC(=O)CN(C(=O)CS(=O)CC(=O)Nc1ccc(F)cc1)c1ccccc1 (stereo not given)	0	0	0	0	0	0	-	-	-	-	-	-
O=C(COC(=O)C1c2ccccc2Oc2ccccc21)Nc1ccc2c(c1)OCO2	0	0	0	0	0	0	-	-	-	-	-	-
Cc1cc(NC(=O)NCc2ccco2)ccc1NC(=O)NCc1ccco1	-	-	0	-	0	-	-	-	-	-	-	-
O=C(Nc1cccc(-c2nc3ncccc3o2)c1)c1cc2ccccc2o1	0	0	61	0	0	105	92	19	28	49	0	0
O=C(O)c1ccc2c(c1)C(=O)N([C@H](Cc1cccc3ccccc13)C(=O)O)C2=O	-	-	0	-	0	-	-	-	-	-	-	-
CCC(=O)N1CCN(c2ccc(NC(=O)c3cc4ccccc4o3)cc2Cl)CC1	0	0	73	0	0	81	0	0	49	66	13	0
CCOC(=O)CCn1cnc2ccc([N+](=O)[O-])cc2c1=O	0	0	0	0	0	0	-	-	-	-	-	-
COc1ccc(Cl)cc1N(CC(=O)NCCSc1ccccn1)S(=O)(=O)c1ccccc1	0	0	58	0	0	79	80	0	0	0	0	0
O=Nc1c(-c2c(O)[nH]c3cc(Br)ccc23)[nH]c2ccccc12	0	0	50	0	0	98	79	26	0	0	0	0
